From ChEMBL document CHEMBL2021820, “Synthesis, vasorelaxant activity, and molecular modeling study of some new phthalazine derivatives” (Eur J Med Chem, 2012) come the findings set out here.

Where a name gives a salt, the structure may show the parent alone.

In assay [1] the test system is Thoracic aorta. In words: Vasorelaxant activity in Wister rat thoracic aorta rings assessed as reduction in maximal noradrenaline-induced spasms. The format is functional, tissue-based. In short, it runs like this:
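Aortic preparations equilibrated for 2 h at 2 g resting tension. Contraction to norepinephrine hydrochloride (10^-6 M) was recorded before and after exposure to increasing concentrations of compound. Compounds came from a 0.01 M DMSO stock. Vehicle controls used DMSO alone at matching concentrations.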

The test system of assay [2] is Thoracic aorta. As to the kind of experiment: Ratio of IC50 for prazosin to IC50 for compound in noradrenaline-contracted Wister rat thoracic aorta rings. Format: functional.

A word on the IC50: it is the concentration needed to halve the response being measured. For `O=C(CN1CCN(c2ccccc2)CC1)NNc1nncc2ccccc12`, in assay [1], the IC50 amounted to 560 µM.

In the case of `O=C(CN1CCN(c2ccc(Cl)cc2)CC1)NNc1nncc2ccccc12`, the 50% inhibitory concentration (IC50) in assay [1] came out at 450 µM.

Take `O=C(CN1CCN(c2cccc(C(F)(F)F)c2)CC1)NNc1nncc2ccccc12`: the 50% inhibitory concentration (IC50) in assay [1] stood at 410 µM.

In the case of `COc1ccccc1N1CCN(CC(=O)NNc2nncc3ccccc23)CC1`, the IC50 in assay [1] was 550 µM.

On to `CN1CCN(CC(=O)NNc2nncc3ccccc23)CC1`, for which the “Ratio IC50” value in assay [2] was found to be 3. Besides, in assay [1], the IC50 stood at 160 µM.

As for `CCOC(=O)N1CCN(CC(=O)NNc2nncc3ccccc23)CC1`, the IC50 in assay [1] is above 1000 µM.

In the case of `O=C(CN1CCOCC1)NNc1nncc2ccccc12`, the IC50 in assay [1] was 430 µM.

On to `O=C(Cn1ccnc1)NNc1nncc2ccccc12`, for which the half-inhibitory concentration (IC50) in assay [1] came out at 610 µM.

Turning to `O=C(CCN1CCN(c2ccccc2)CC1)NNc1nncc2ccccc12`, the concentration for half-maximal inhibition (IC50) in assay [1] stood at 270 µM.

For `O=C(CCN1CCN(c2ccc(Cl)cc2)CC1)NNc1nncc2ccccc12`, the IC50 in assay [1] was determined as 700 µM.

Turning to `O=C(CCN1CCN(c2cccc(C(F)(F)F)c2)CC1)NNc1nncc2ccccc12`, the IC50 in assay [1] worked out at 500 µM.

For `COc1ccccc1N1CCN(CCC(=O)NNc2nncc3ccccc23)CC1`, the “Ratio IC50” value in assay [2] turned out to be 5. For the same molecule, the IC50 in assay [1] worked out at 100 µM.

As to `CN1CCN(CCC(=O)NNc2nncc3ccccc23)CC1`, the IC50 in assay [1] stood at 360 µM.

Turning to `CCOC(=O)N1CCN(CCC(=O)NNc2nncc3ccccc23)CC1`, in assay [1], the IC50 was above 1000 µM.

Regarding `O=C(CCN1CCOCC1)NNc1nncc2ccccc12`, in assay [1], the IC50 was found to be 580 µM.

Turning to `O=C(CCn1ccnc1)NNc1nncc2ccccc12`, the 50% inhibitory concentration (IC50) in assay [1] was found to be 810 µM.

As for `COc1cc2nc(N3CCN(C(=O)c4ccco4)CC3)nc(N)c2cc1OC` [PRAZOSIN HYDROCHLORIDE], in assay [1], the IC50 worked out at 480 µM.
